Legend:
LTBP1 [1] = molecular target: T1, LTBP1 (Rhodnius prolixus, UniProt Q7YT09); assay: isothermal titration calorimetry, single-site fit; type: binding
T1 sequence (Q7YT09 18-173): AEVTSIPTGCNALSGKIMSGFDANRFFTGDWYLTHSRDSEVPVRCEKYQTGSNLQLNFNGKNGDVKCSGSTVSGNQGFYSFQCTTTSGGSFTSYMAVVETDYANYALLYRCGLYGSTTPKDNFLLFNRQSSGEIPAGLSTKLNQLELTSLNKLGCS

LTBP1 [2] = molecular target: T2, LTBP1 (Rhodnius prolixus, UniProt Q7YT09, Y131A); assay: isothermal titration calorimetry, single-site fit; type: binding
T2 sequence (Q7YT09 18-173 Y131A): T1 sequence (Q7YT09 18-173)
Method in brief: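 Titrated by ITC at 30 °C in 20 mM Tris HCl, pH 7.5, 150 mM NaCl, with 2 µM protein in the cell and 10 µL injections of ligand. Eicosanoid ligand solutions were prepared by removing ethanol and sonicating with buffer. Injection enthalpies were fitted to a single-site binding model.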

Structure (SMILES) | Kd (LTBP1 [1]) [nM] | Kd (LTBP1 [2]) [nM]
CCCCC/C=C\C[C@@H](O)/C=C/C=C/C=C\[C@@H](O)CCCC(=O)O [LTB4] | 238 | –
CCCCC/C=C\C\C=C/C=C/C=C/[C@@H](SC[C@H](NC(=O)CC[C@H](N)C(=O)O)C(=O)NCC(=O)O)[C@@H](O)CCCC(=O)O [LTC4] | – | 47.6
CCCCC/C=C\C\C=C/C=C/C=C/[C@@H](SC[C@H](N)C(=O)NCC(=O)O)[C@@H](O)CCCC(=O)O [LTD4] | – | 47.6
CCCCC/C=C\C\C=C/C=C/C=C/[C@@H](SC[C@H](N)C(=O)O)[C@@H](O)CCCC(=O)O [LTE4] | 2.13 | –
